Only a selection was taken, and hits are over-represented in it overall.
S100A4 MyoIIA = inhibitors of S100A4-myosin IIA peptide binding, primary screen, biochemical, fluorescence polarization, TAMRA-MyoIIA peptide; 0.14% of 360,000 active; inhibition, % at 10.7 µM; Protein S100-A4 (Homo sapiens), P26447;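 active means mean inhibition of at least 70% across replicates, with every replicate also reaching that level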
Target sequence (P26447 whole entry, looked up): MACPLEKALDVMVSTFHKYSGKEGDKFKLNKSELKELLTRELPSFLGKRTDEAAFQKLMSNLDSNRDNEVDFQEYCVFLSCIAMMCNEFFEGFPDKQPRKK
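Test system: S100A4 monomer protein; Medium: HEPES pH 7.2 with CaCl2, KCl, NaCl, DTT, Triton; Probe or stimulus: TAMRA-labelled myosin IIA heavy-chain peptide probe, 5 nM; Doses: one dose per compound; Times: polarization read 5 min after assay mix addition, stable 5–60 min; Benchmarks: neutral control DMSO, positive control TFP.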
ERAP1 HTS inh = human ERAP1 aminopeptidase inhibitors, primary screen, biochemical, single point, plate reader; Endoplasmic reticulum aminopeptidase 1 (Homo sapiens), Q9NZ08; inhibition, % at 10.7 µM; AID 652197, 2013; 0.15% of 340,000 active; recombinant ERAP1, Leu-AMC fluorescence, 60 min;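 active means mean replicate inhibition of at least 30%, or all replicates individually reaching that 30% level; inactive means mean below 30% and not every replicate reaching it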
PDI turbidity = inhibitors of human PDI, primary screen, biochemical, turbidity, single point, plate reader | inhibition, % at 10 µM | 0.052% of 350,000 active | Protein disulfide-isomerase (Homo sapiens), P07237 | PDI insulin aggregation turbidity, A650, 90 min;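 active means mean inhibition across replicates of 30% or more, whatever share of single replicates reach that level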
Target sequence (P07237 whole entry, looked up): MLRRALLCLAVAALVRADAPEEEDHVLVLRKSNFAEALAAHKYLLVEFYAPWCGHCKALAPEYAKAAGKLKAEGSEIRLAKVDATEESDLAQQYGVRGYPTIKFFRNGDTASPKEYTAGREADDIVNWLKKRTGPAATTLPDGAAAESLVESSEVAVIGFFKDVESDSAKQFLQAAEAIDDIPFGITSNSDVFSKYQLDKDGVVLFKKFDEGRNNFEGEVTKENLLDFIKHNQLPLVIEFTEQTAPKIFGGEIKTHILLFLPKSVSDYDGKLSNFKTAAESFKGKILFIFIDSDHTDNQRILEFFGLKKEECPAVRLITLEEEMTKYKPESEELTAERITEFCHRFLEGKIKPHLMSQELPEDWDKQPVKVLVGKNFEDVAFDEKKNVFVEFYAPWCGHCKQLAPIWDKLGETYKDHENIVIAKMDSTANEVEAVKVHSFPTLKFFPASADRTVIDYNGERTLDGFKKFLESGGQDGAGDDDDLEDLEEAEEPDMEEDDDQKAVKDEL
FGF22 binding = binders of human FGF22 protein, primary screen, FGF22 synaptogenesis inhibitor project, biophysical, thermal shift, single point. Fibroblast growth factor 22 (Homo sapiens), Q9HCT0. recombinant FGF22 thermal shift, SYPRO orange fluorescence; percent of sucrose octasulfate shift, DMSO zero. activity (Tm shift, normalised), % at 9.99 µM. 1.5% of 340,000 active;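 active means mean Tm shift, scaled 0 neutral to 100 positive control, at about 1.3% or above, every replicate too, limit read from the data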
ERp5 block = inhibitors of ERp5-driven insulin aggregation, primary screen, biochemical, turbidity, absorbance 650 nm, single point; Protein disulfide-isomerase A6 (Homo sapiens), Q15084; 90 min; inhibition, % at 9.99 µM; 0.05% of 350,000 active; AID 651711, 2012;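 active means mean replicate inhibition above about 25%, with every replicate also reaching it, limit read from the data, passing the limit was not always enough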
Large screens that a line does not name were inactive.

C[C@@H]1CN([C@H](C)CO)C(=O)c2cccc(NC(=O)C3CCCCC3)c2O[C@H]1CN(C)Cc1ccccc1	none (no result: PDI turbidity)
O=C(O)CCc1ccc(-c2cccs2)n1Cc1ccco1	none (no result: S100A4 MyoIIA, ERAP1 HTS inh, FGF22 binding, ERp5 block)
O=C1CCCN1CCc1cccc2ccccc12	FGF22 binding 43.4
COc1ccc2nc3ccccc3[n+]([O-])c2c1	none
Cc1cccc(C(=O)NNS(=O)(=O)c2ccccc2)c1O	FGF22 binding 43
COc1cccc(NC(=O)C(c2ccccc2)N2CCCC2)c1 (configuration not stated)	FGF22 binding 43
Cc1ccc(-c2csc3ncnc(Nc4ccc(N5CCOCC5)cc4)c23)cc1	none (no result: S100A4 MyoIIA, ERAP1 HTS inh, FGF22 binding, ERp5 block)
C[C@H](CO)N1C[C@H](C)[C@H](CN(C)S(=O)(=O)c2cn(C)cn2)OCCCC[C@H](C)Oc2ccc(NC(=O)Nc3cccc4ccccc34)cc2C1=O	none (no result: PDI turbidity)
CNC[C@H]1Oc2ccc(NS(=O)(=O)c3c(C)noc3C)cc2C(=O)N([C@H](C)CO)C[C@H]1C	none (no result: PDI turbidity)
CCC(C)n1nccc1NC(=O)C(C)Cl (configuration not stated)	FGF22 binding 43
Cc1cc(C(=O)CSc2nn3c(=O)c(C(C)(C)C)nnc3s2)c(C)n1C1CC1	FGF22 binding 1.7
Cc1ccc2[nH]c(CCN(C)C)c(CC#N)c2c1	none (no result: S100A4 MyoIIA, ERAP1 HTS inh, FGF22 binding, ERp5 block)
COc1ccc(OCC(=O)OCC(=O)Nc2cc(S(=O)(=O)N3CCOCC3)ccc2Cl)cc1	FGF22 binding 43
CC(C)(C)OC(=O)C[C@H]1C/C=C\C[C@H](CC(=O)N[C@H](CO)Cc2ccccc2)C(=O)N[C@H](Cc2ccccc2)COC1=O	S100A4 MyoIIA 108
C[C@H](CO)N1C[C@H](C)[C@H](CN(C)CC2CC2)Oc2cc(C#CCN(C)C)ccc2S1(=O)=O	none (no result: PDI turbidity)
CN1CCN(S(=O)(=O)c2cccc(C(=O)Nc3cc(Cl)ccc3N3CCOCC3)c2)CC1	ERAP1 HTS inh 61
O=c1c2cc(-c3ccccc3)sc2nc2n1CCC2	FGF22 binding 44 (no result: PDI turbidity)
COc1ccc(S(=O)(=O)Nc2cccc3c2O[C@@H](CN(C)S(=O)(=O)c2c(C)noc2C)[C@H](C)CN([C@@H](C)CO)C3=O)cc1	S100A4 MyoIIA 127 (no result: PDI turbidity)
CCOC(=O)C1=CN(CC)S(=O)(=O)NC1c1ccc(F)c(Cl)c1 (configuration not stated)	none
CCOC(=O)C(NC(=O)c1cccc(Cl)c1)(OCc1ccccc1)C(F)(F)F (configuration not stated)	FGF22 binding 33.0
CC(C)(C)C(=O)CN1C(=O)NC2(CCc3ccccc32)C1=O (configuration not stated)	none
CC(=O)N1[C@@H]2Cn3c(ccc(/C=C/c4ccccc4)c3=O)[C@H]1[C@@H](C(=O)N(C)C)[C@@H]2CO	none (no result: PDI turbidity)
Cc1cc(C(=O)CN2C(=O)C(=O)N(CC(C)C)C2=O)c(C)n1-c1ccccc1F	FGF22 binding 43
C[C@@H]1CN([C@H](C)CO)S(=O)(=O)c2ccc(-c3cccc(C#N)c3)cc2O[C@H]1CN(C)C(=O)Nc1cc(F)ccc1F	none
C/C(=N\N1CCN(C)CC1)c1ccc(OC(F)F)cc1	FGF22 binding 43
Cc1ccc(/C=N/NC(=O)Cn2cnc3ccccc32)cc1	none
Cc1c(NC(=O)COC(=O)C2(c3ccc(F)cc3)CCCC2)c(=O)n(-c2ccccc2)n1C	FGF22 binding 43.3
CCc1ccccc1NCC(=O)Nc1ccccc1C(=O)OC	FGF22 binding 44
CC1CCCC(NC(=O)COC(=O)c2ccc([N+](=O)[O-])s2)C1C (configuration not stated)	none
Cc1cc(Cl)c(C(=O)Nc2cccc(C(F)(F)F)c2)c(C)n1	none
O=C(Cn1cnc2ccccc21)N/N=C/c1cccnc1	FGF22 binding 43
O=C(/C=C/NNC(=O)c1ccc(Cl)cc1)c1ccccc1	FGF22 binding 44
CC(=O)Nc1ccc2c(c1)C(=O)N(C)[C@@H]1CC[C@@H](CC(=O)NCC3CC3)O[C@H]1CO2	ERp5 block 71 (no result: PDI turbidity)
O=[N+]([O-])c1c(Nc2ccc(O)cc2)cc(Cl)c2nonc12	ERAP1 HTS inh 42
COC1=C(Nc2ccccc2OC)C(=O)c2ccccc2C1=O	none
COc1ccc(N2CCN(C(CNC(=O)CC(C)(C)C)c3ccc4c(c3)OCO4)CC2)cc1 (configuration not stated)	none
Cc1cccc(C)c1NS(=O)(=O)c1ccc(OCCNS(C)(=O)=O)cc1	FGF22 binding 43
O=C(NCCN1CCOCC1)c1ccc(CSc2nc3ccncc3n2Cc2ccc(F)cc2)cc1	FGF22 binding 44
CCCCCCCCCCOC(=O)Cn1c(COc2ccccc2C)[n+](C)c2ccccc21	ERAP1 HTS inh 32.9 (no result: FGF22 binding)
C[C@@H]1CN([C@@H](C)CO)C(=O)CCCn2cc(nn2)CO[C@H]1CN(C)C(=O)OCc1ccccc1	none
Fc1ccc(NC(=S)NCCc2ccccn2)cc1	FGF22 binding 44
O=C(Cn1cc(Br)ccc1=O)Nc1ccc2c(c1)OCO2	none
Cc1[nH]c2ccccc2c1N=Nc1ccccc1F	FGF22 binding 44
CCCCNC(=O)CN1C(=O)NC(CCc2ccccc2)C1=O (configuration not stated)	FGF22 binding 43.0
O=C1Cc2ccccc2C(=O)N1c1ccccc1	none
O=C1CCc2cc(S(=O)(=O)NCc3ccc(Cl)cc3)cc3c2N1CC3	none
O=C(Nc1ccc2nc(-c3cccs3)c(-c3cccs3)nc2c1)NC1CC1	none (no result: S100A4 MyoIIA, ERAP1 HTS inh, FGF22 binding, ERp5 block)
Cc1ccc(S(=O)(=O)N(C)C[C@@H]2Oc3c(NC(=O)C4CCCCC4)cccc3C(=O)N([C@H](C)CO)C[C@@H]2C)cc1	S100A4 MyoIIA 109 (no result: PDI turbidity)
Cc1ccc2sc(C)[n+](CCCS(=O)(=O)[O-])c2c1	none
